From PubChem BioAssay come the findings set out here.

The nature of assay [1]: SK-BR-3 cell growth inhibitors, pilot screen, 24 h, human (AID 572;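 active = viability at or below 10% of carrier control in both of two separate runs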;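 note: compound exposure lasted between 18 and 24 h rather than exactly 24 h; 100% = carrier-treated control wells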). As to conditions: SK-BR-3 viability, CellTiter-Glo luminescence, at 10 µM, stronger effect = lower value. Background: ATP-based viability assays read luminescence as a measure of living cells.
Assay [2] is described as follows: HUVEC growth inhibition – cell-based, human, primary screen (AID 575;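 active = viability at or below 30% in both replicate assays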;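 note: 100% = median of untreated cell wells with 0.1% DMSO on each plate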). To be noted: HUVEC proliferation, CellTiter-Glo luminescence, 72 h; at 10 µM; stronger effect = lower value. The essentials:
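Test system: primary human umbilical vein endothelial cells; medium: endothelial basal medium with 2% FBS plus growth supplements; dosing: 10 µM compound only; times: 72 h treatment at 37 °C; signal: CTG luminescence; read-out: % viability relative to median vehicle-well signal on each plate; control set: vehicle and MePR control wells; plate: 384-well, collagen-coated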

Assay [3] can be described thus: growth inhibitors of H69AR lung tumor, primary screen, human, duplicate replicates (AID 580;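 active = viability at or under a set limit in both replicates, limit being median viability minus 3 SD, cut at about 48% in these data, passing the limit was not always enough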;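 note: 100% = mean luminescence of untreated wells and 0% = no signal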). To be noted: H69AR lung tumor cells viability, ATP luminescence, 72 h; at 10 µM; stronger effect = lower value.
Assay [4] is described as follows: reversal of MRP1-mediated doxorubicin resistance, pilot screen, H69AR cells, doxorubicin co-treatment (AID 601;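 active = viability loss from added drug above about 55%, and viability with drug at most 40%, in both replicates, limit read from the data, passing the limit was not always enough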). To be noted: CellTiter-Glo, 72 h, at 10 µM; for differential viability (reversal): stronger effect = higher value.
Assay [5] in a line: 384-well plate pilot, post-Golgi transport modulator project, inhibition of yeast transport mutant growth (AID 636; in the data active = inhibition above about 31%). To be noted: absorbance 615 nm, about 18 h, stronger effect = higher value.
A short description of assay [6]: growth suppression of yeast trafficking mutant, preliminary HTS, modulators of trafficking downstream of Golgi apparatus project, 1536-format plate, OD 615 nm (AID 637). As to conditions: yeast transport mutant growth, absorbance 615 nm, 18 h; stronger effect = higher value.
The mark [7] stands for this setting: H69AR cells + 2 uM doxorubicin, measured here: viability with 2 uM doxorubicin, stronger effect = lower value.
Setting [8] is: H69AR cells, compound alone cytotoxicity.

The structures appear in SMILES notation. Where “and” joins values, the source holds several entries; their conditions need not be identical. Identical values can stand only once. Calls of active or inactive are those of the source. Cut-off read from the data, not from the text of the source, unless noted: active = inhibition above about 30%; inactive = the rest.

One may read the viability as a read-out of living cells in per cent, often relative to untreated cells. One may read the inhibition as the change of the read-out against control, counted positive when it falls. Regarding `CC(C)(C)n1ncc2c(=O)n(CC(=O)NCc3ccc(F)cc3)cnc21`, the viability in assay [1] is 95% (inactive); in assay [2] it was 63.4% (inactive); in assay [3] it was 14.6% (active); in assay [4] (setting [7]), 74.4%; in assay [4] (setting [8]), 14.6%. In addition, in assay [4] (H69AR cells + 2 uM doxorubicin), the differential viability (reversal) is -59.8% (inactive). Moreover, the inhibition in assay [5] was 2.43% (inactive); in assay [6], -5.27% (inactive).

Consider `Cc1[nH]nc(-c2ccc(O)c(C)c2O)c1-c1cnn(-c2ccccc2)c1`, for which the viability in assay [1] was 93% (inactive); in assay [2], 85.4% (inactive); in assay [3], 94.2% (inactive); in assay [4] (setting [7]), 82.1%; in assay [4] (setting [8]), 94.2%. In addition, in assay [4] (H69AR cells + 2 uM doxorubicin), the differential viability (reversal) was 12% (inactive). For the same molecule, the inhibition in assay [5] was -4.52% (inactive); in assay [6], -3.27% (inactive).

As for `CC(=O)OCC(=O)[C@@]1(O)CC[C@H]2[C@@H]3CCC4=CC(=O)C=C[C@]4(C)[C@H]3[C@@H](O)C[C@@]21C`, the viability in assay [1] was 82% (inactive); in assay [2], 91.5% (inactive); in assay [3] it was 91.1% (inactive); in assay [4] (setting [7]), 98.2%; in assay [4] (setting [8]), 91.1%. In addition, the differential viability (reversal) in assay [4] (H69AR cells + 2 uM doxorubicin) is -7.15% (inactive). The inhibition in assay [5] was 1.56% (inactive); in assay [6], -1.83% (inactive).

For the molecule `Cn1c(=O)cc(OCCCC(=O)N2CCCCC2)c2ccccc21`, the viability in assay [1] was 98% (inactive); in assay [2] it was 87.5% (inactive); in assay [3], 91.5% (inactive); in assay [4] (setting [7]), 79.5%; in assay [4] (setting [8]), 91.5%. In assay [4] (H69AR cells + 2 uM doxorubicin), the differential viability (reversal) is 12% (inactive). In addition, the inhibition is -1.82% (inactive) in assay [5] and 0.98% (inactive) in assay [6].

As for `Clc1ccc2c(c1)C(N1CCNCC1)=Nc1ccccc1O2`, the viability was 73% (inactive) in assay [1]; 46% (inactive) in assay [2]; 84.4% (inactive) in assay [3]; 73% in assay [4] (setting [7]); 84.4% in assay [4] (setting [8]). In assay [4] (H69AR cells + 2 uM doxorubicin), the differential viability (reversal) is 11.4% (inactive). The results for the inhibition in assay [5] and in assay [6] were -1.3% (inactive) and -3.83% (inactive), respectively.

For the molecule `COc1ccc(C(=O)Nc2cccnc2)cc1C(=O)Nc1cccnc1`, the viability in assay [1] is 150% (inactive); in assay [2], 79.9% (inactive); in assay [3], 97.4% (inactive); in assay [4] (setting [7]) it was 94.6%; in assay [4] (setting [8]) it was 97.4%. Moreover, the differential viability (reversal) in assay [4] (H69AR cells + 2 uM doxorubicin) was 2.72% (inactive). Besides, the inhibition is 7.53% (inactive) in assay [5] and -3% (inactive) in assay [6].

On to `CCCCOc1cc(C(=O)NCCN(CC)CC)c2ccccc2n1`, for which the viability in assay [1] is 99% (inactive) and 112% (inactive); in assay [2], 53.4% (inactive) and 59.6% (inactive); in assay [3] it was 89.5% (inactive) and 84.4% (inactive); in assay [4] (setting [7]), 81.4% and 66.6%; in assay [4] (setting [8]), 89.5% and 84.4%. For the same molecule, the differential viability (reversal) in assay [4] (H69AR cells + 2 uM doxorubicin) was 8.11% (inactive) and 17.8% (inactive). Further, the inhibition in assay [5] is -2.86% (inactive) and -0.26% (inactive); in assay [6], 0.33% (inactive) and 6.5% (inactive).

Take `CCc1c(C)c2ccc(OCC(=O)OC)cc2oc1=O`: the viability was 109% (inactive) in assay [1]; 92.8% (inactive) in assay [2]; 94.4% (inactive) in assay [3]; 96.9% in assay [4] (setting [7]); 94.4% in assay [4] (setting [8]). Also, the differential viability (reversal) in assay [4] (H69AR cells + 2 uM doxorubicin) is -2.49% (inactive). Also, the values for the inhibition in assay [5] and in assay [6] were -1.49% (inactive) and 21.4% (inactive), respectively.

With `O=C(NCCCN1CCN(Cc2ccccc2)CC1)C1CCN(c2nnc(-n3cccc3)s2)CC1`, the viability was 118% (inactive) in assay [1]; 97.1% (inactive) in assay [2]; 88.7% (inactive) in assay [3]; 84.4% in assay [4] (setting [7]); 88.7% in assay [4] (setting [8]). Also, the differential viability (reversal) in assay [4] (H69AR cells + 2 uM doxorubicin) was 4.26% (inactive). Further, the figures for the inhibition in assay [5] and in assay [6] were -4.93% (inactive) and -1.82% (inactive), respectively.

In the case of `Cn1c(=O)cc(SCC(=O)NCc2cccnc2)c2ccccc21`, the viability in assay [1] is 92% (inactive); in assay [2], 109% (inactive); in assay [3] it was 92.7% (inactive); in assay [4] (setting [7]), 83.9%; in assay [4] (setting [8]), 92.7%. Moreover, in assay [4] (H69AR cells + 2 uM doxorubicin), the differential viability (reversal) is 8.73% (inactive). Further, the inhibition in assay [5] is -6.8% (inactive); in assay [6], -1.82% (inactive).

For the molecule `C[C@]12C=CC(=O)C=C1CC[C@@H]1[C@@H]2[C@@H](O)C[C@@]2(C)[C@H]1CC[C@]2(O)C(=O)COC(=O)CCC(=O)O`, the viability in assay [1] is 112% (inactive); in assay [2] it was 80.3% (inactive); in assay [3], 84.4% (inactive); in assay [4] (setting [7]) it was 81.4%; in assay [4] (setting [8]) it was 84.4%. In assay [4] (H69AR cells + 2 uM doxorubicin), the differential viability (reversal) is 2.96% (inactive). For the same molecule, the figures for the inhibition in assay [5] and in assay [6] were 1.95% (inactive) and 1.33% (inactive), respectively.

As for `CC(=O)O[C@H]1C[C@@H]2CC[C@@H]3[C@H](CC[C@@]4(C)[C@H]3C[C@H]([N+]3(C)CCCCC3)[C@@H]4OC(C)=O)[C@@]2(C)C[C@@H]1[N+]1(C)CCCCC1`, the viability was 111% (inactive) in assay [1]; 88.4% (inactive) in assay [2]; 94.5% (inactive) in assay [3]; 99.3% in assay [4] (setting [7]); 94.5% in assay [4] (setting [8]). In addition, the differential viability (reversal) in assay [4] (H69AR cells + 2 uM doxorubicin) is -4.76% (inactive). Moreover, the inhibition in assay [5] is 1.04% (inactive); in assay [6], 12.7% (inactive).

For `O=C(NCC1CCCO1)c1ccc(C(=O)NCC2CCCO2)cc1` (centres undefined), the viability in assay [1] is 97% (inactive); in assay [2] it was 108% (inactive); in assay [3], 113% (inactive); in assay [4] (setting [7]), 101%; in assay [4] (setting [8]), 113%. For the same molecule, the differential viability (reversal) in assay [4] (H69AR cells + 2 uM doxorubicin) is 11.3% (inactive). Further, the figures for the inhibition in assay [5] and in assay [6] were -6.76% (inactive) and -4% (inactive), respectively.

As for `COc1ccc(NC(=O)CSc2nc(C)cc(C(F)(F)F)n2)cc1`, the viability in assay [1] was 91% (inactive); in assay [2], 103% (inactive); in assay [3] it was 87.4% (inactive); in assay [4] (setting [7]), 84.1%; in assay [4] (setting [8]) it was 87.4%. In assay [4] (H69AR cells + 2 uM doxorubicin), the differential viability (reversal) was 3.33% (inactive). For the same molecule, the inhibition in assay [5] is -6.44% (inactive); in assay [6] it was -4.91% (inactive).

In the case of `CCCN1Cc2cccc(C(=O)NC3CCCC3)c2C1=O`, the viability was 111% (inactive) in assay [1]; 91.5% (inactive) in assay [2]; 87.9% (inactive) in assay [3]; 82.8% in assay [4] (setting [7]); 87.9% in assay [4] (setting [8]). The differential viability (reversal) in assay [4] (H69AR cells + 2 uM doxorubicin) was 5.09% (inactive). Besides, the inhibition in assay [5] is -7.47% (inactive); in assay [6] it was 6.36% (inactive).

For the molecule `O=C(CSc1nnc(-c2ccc(Br)cc2)n1C1CCCCC1)N1CCCC1`, the viability in assay [1] was 64% (inactive); in assay [2], 113% (inactive); in assay [3] it was 80.2% (inactive); in assay [4] (setting [7]), 87.1%; in assay [4] (setting [8]), 80.2%. Moreover, the differential viability (reversal) in assay [4] (H69AR cells + 2 uM doxorubicin) was -6.92% (inactive). The inhibition in assay [5] is -6.58% (inactive); in assay [6] it was -2% (inactive).

Take `NNC(=O)c1ccncc1`: the viability in assay [1] is 108% (inactive); in assay [2], 101% (inactive); in assay [3], 104% (inactive); in assay [4] (setting [7]) it was 93.7%; in assay [4] (setting [8]) it was 104%. In assay [4] (H69AR cells + 2 uM doxorubicin), the differential viability (reversal) was 10.2% (inactive). For the same molecule, the inhibition in assay [5] was 1.04% (inactive); in assay [6] it was 17.5% (inactive).

As to `CC(C(=O)O)c1ccc(-c2ccccc2)c(F)c1` (centres undefined), the viability is 94% (inactive) in assay [1]; 81.7% (inactive) in assay [2]; 90.2% (inactive) in assay [3]; 91.8% in assay [4] (setting [7]); 90.2% in assay [4] (setting [8]). The differential viability (reversal) in assay [4] (H69AR cells + 2 uM doxorubicin) was -1.62% (inactive). Further, the values for the inhibition in assay [5] and in assay [6] were -1.82% (inactive) and -1.5% (inactive), respectively.
